# Measured values from ChEMBL document CHEMBL2146377, “Rational design of 4-aryl-1,2,3-triazoles for indoleamine 2,3-dioxygenase 1 inhibition” (J Med Chem, 2012).
# Activity calls are given as the source filed them. No cut-off for these calls is given here.
# Legend:
# [1] = biological target: Indoleamine 2,3-dioxygenase 1 (Mus musculus, UniProt P28776); assay: Inhibition of mouse IDO1 in P815 clone 6 cells by HPLC analysis; format: cell-based
# Outline: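 Murine mastocytoma P815 stably transfected cells were used: P815-mIDO1 clone 6 for mouse IDO1 and P815B-hIDO1 clone 6 for human IDO1. Cells with inhibitor were incubated at 37 °C until under 50% of tryptophan was consumed, as tracked in control wells by pDMAB absorbance at 480 nm. Supernatant was TCA-precipitated, and tryptophan and kynurenine were quantified by C18 HPLC. Values are the mean of ≥2 independent assays.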
# physchem = conditions: pH 2
# [2] = biological target: T1, Indoleamine 2,3-dioxygenase 1 (Homo sapiens, UniProt P14902); assay: Inhibition of human IDO1 transfected in HEK293 clone 6 cells by HPLC analysis; format: cell-based
# Target sequence in this assay (P14902 whole entry, looked up): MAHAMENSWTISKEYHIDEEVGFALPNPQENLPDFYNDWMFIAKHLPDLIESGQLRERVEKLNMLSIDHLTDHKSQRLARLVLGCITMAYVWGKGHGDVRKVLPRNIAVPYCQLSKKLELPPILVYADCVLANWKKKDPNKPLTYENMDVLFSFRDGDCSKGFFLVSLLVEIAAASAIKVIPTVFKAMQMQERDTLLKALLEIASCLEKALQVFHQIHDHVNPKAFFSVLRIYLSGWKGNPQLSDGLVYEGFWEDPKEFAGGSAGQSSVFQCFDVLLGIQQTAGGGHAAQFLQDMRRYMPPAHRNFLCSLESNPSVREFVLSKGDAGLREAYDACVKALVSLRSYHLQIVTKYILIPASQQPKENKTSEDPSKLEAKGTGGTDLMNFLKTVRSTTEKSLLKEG
# [3] = biological target: Tryptophan 2,3-dioxygenase (Homo sapiens, UniProt P48775); assay: Inhibition of human TDO transfected in mouse P815B clone 19 cells by HPLC analysis; format: cell-based
# [4] = biological target: T1, Indoleamine 2,3-dioxygenase 1; assay: Inhibition of human IDO1 transfected in mouse P815B clone-6 cells by HPLC analysis; format: cell-based
# Target sequence in this assay (P14902 whole entry): as the sequence (P14902 whole entry, looked up) above
# [5] = biological target: T1, Indoleamine 2,3-dioxygenase 1; conditions: at 1 mM
# Target sequence in this assay (P14902 whole entry, looked up): as above
# HepG2 = assay: Cytotoxicity against human HepG2 cells after 24 hrs by MTS-PMS assay; format: functional; conditions: HepG2, 24 h, read-out: LD50 (the source's name)
# Outline: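 Hep G2 cells (2 × 10⁴ per well) in IMDM with 10% FCS exposed to compound titrated 0.001–100 μM for 24 h at 37 °C; living cells counted by MTS/PMS assay; LD₅₀ reported as mean of at least two independent assays with standard deviation.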
# [6] = biological target: Tryptophan 2,3-dioxygenase (Mus musculus, UniProt P48776); assay: Inhibition of mouse TDO in P815 clone 12 cells by HPLC analysis; format: cell-based
# [7] = Dissociation constant, pKa of the compound at pH 11 to 12 by spectrophotometric analysis; format: physicochemical
# [8] = biological target: T1, Indoleamine 2,3-dioxygenase 1; assay: Inhibition of human recombinant N-terminal His-tagged IDO1 (Ala2 to Gly403) overexpressed in Escherichia coli BL21 at pH 6.5 after 60 mins by HPLC analysis
# Target sequence in this assay (P14902 whole entry): as the sequence (P14902 whole entry, looked up) above
# Chain of Tryptophan 2,3-dioxygenase (Homo sapiens, UniProt P48775) (P48775 whole entry): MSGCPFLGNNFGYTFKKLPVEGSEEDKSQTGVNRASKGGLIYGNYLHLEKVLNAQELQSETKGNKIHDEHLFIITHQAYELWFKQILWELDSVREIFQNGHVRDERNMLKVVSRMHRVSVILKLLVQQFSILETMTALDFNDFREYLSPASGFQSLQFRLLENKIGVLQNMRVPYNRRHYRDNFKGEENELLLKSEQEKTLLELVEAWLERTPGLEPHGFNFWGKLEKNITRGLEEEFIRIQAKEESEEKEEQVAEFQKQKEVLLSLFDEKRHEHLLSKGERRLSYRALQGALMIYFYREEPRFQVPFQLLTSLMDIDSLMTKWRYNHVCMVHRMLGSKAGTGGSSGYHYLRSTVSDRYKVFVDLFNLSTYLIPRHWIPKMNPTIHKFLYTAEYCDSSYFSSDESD
# Chain of Tryptophan 2,3-dioxygenase (Mus musculus, UniProt P48776) (P48776 whole entry): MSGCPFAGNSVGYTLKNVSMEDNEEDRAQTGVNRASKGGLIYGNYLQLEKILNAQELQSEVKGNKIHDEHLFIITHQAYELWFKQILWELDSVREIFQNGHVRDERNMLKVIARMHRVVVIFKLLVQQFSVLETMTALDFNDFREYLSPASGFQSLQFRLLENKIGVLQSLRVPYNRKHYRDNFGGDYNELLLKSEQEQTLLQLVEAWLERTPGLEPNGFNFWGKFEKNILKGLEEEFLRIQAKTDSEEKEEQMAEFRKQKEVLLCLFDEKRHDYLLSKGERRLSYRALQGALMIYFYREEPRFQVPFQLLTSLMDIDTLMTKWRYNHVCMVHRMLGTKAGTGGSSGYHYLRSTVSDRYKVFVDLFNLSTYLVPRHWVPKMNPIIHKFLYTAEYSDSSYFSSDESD
# Chain of Indoleamine 2,3-dioxygenase 1 (Mus musculus, UniProt P28776) (P28776 whole entry): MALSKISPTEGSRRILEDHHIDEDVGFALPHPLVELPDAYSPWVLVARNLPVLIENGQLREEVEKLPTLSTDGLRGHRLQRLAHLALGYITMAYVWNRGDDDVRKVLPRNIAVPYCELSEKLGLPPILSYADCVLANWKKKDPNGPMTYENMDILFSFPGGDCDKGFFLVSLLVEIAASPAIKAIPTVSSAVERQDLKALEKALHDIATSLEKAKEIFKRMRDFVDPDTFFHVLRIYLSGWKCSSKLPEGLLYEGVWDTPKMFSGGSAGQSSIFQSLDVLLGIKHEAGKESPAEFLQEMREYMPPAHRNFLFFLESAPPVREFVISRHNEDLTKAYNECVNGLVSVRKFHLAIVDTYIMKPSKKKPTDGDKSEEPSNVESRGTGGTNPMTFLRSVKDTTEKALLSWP
SMILES,IC50 [1] [µM],pKa (physchem),inhibition [2],IC50 [3] [µM],IC50 [4] [µM],inhibition [5],CC50 (HepG2) [µM],IC50 [6] [µM],pKa [7],IC50 [8] [µM]
COc1ccccc1-c1c[nH]nn1,20,8.99,Active,> 100,> 100,inactive,> 100,> 100,,
c1ccc(-c2nc[nH]n2)cc1,,9.29,,,,inactive,,,2.05,
"c1nc[nH]n1 [1,2,4-TRIAZOLE]",,10.3,,,,,,,2.19,
Clc1cc(-c2c[nH]nn2)ccn1,0.06,7.6,Active,> 100,3.5,,> 100,> 100,,2.8
c1c[nH]nn1,,9.26,,,,,,,1.17,
c1ccc(-c2c[nH]cn2)cc1,,13.4,,,,,,,6.1,
Clc1cccc(-c2c[nH]nn2)c1Cl,1.7,8.06,Active,> 100,> 100,,> 100,> 100,,23
c1ccc(-c2cnn[nH]2)cc1,0.18,8.62,Active,> 100,,,> 100,> 100,0.4,
